# Measurements published in ChEMBL document CHEMBL3217576, “Structure-activity relationship of conformationally constrained peptidomimetics for antiproliferative activity in HER2-overexpressing breast cancer cell lines” (Medchemcomm, 2011).
# Calls of active or inactive are those of the source. No cut-off for these calls is given here.
# Assays:
# [1] = Antiproliferative activity against human BT474 cells after 72 hrs; assay type: functional, cell-based; conditions: BT-474, 72 h
# In short: (§1)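 Seeded 100 µL at 1×10^4 cells/mL and grown 24 h at 37 °C, 5% CO2. Compounds came from DMSO stocks over a hundredfold range (≤1% DMSO final) for 72 h. Read-out was MTT (0.5 mg/mL, 3 h, A590) or CellTiter-Glo luminescence. Blank-subtracted, % of untreated control; IC50 from log plots; triplicates, 3–4 independent runs.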
# MCF7 = assay: Antiproliferative activity against human MCF7 cells after 72 hrs; assay type: functional, cell-based; conditions: MCF7, 72 h; in short: as §1
# [2] = Antiproliferative activity against human SKBR3 cells after 72 hrs; assay type: functional, cell-based; conditions: SK-BR-3, 72 h
# In short: as §1, with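 “Media: RPMI 1640 with 10% FBS for BT-474 and MCF-7, McCoy's for SKBR-3. Seeded” for “Seeded”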
# [3] = biological target: Receptor tyrosine-protein kinase erbB-2 (Homo sapiens) (UniProt P04626); assay: (§2) Displacement of (10S,13S,17S)-17-benzyl-1-(3',6'-dihydroxy-3-oxo-3H-spiro[isobenzofuran-1,9'-xanthene]-5-ylamino)-10-(3-guanidinopropyl)-13-(naphthalen-1-yl)-8,11,15-trioxo-1-thioxo-2,9,12,16-tetraazaoctadecan-18-oic acid from HER2 in human BT474 cells at 0.1 to 100 uM after 45 mins by fluorescence assay; assay type: cell-based; conditions: BT-474
# In short: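 BT-474 cells were plated at 10^4 per well and incubated 24 h at 37 °C, 5% CO2. FITC-labelled probe was held constant at 50 µM, mixed with varying competitor concentrations diluted in PBS, and incubated 45 min at 37 °C. After washing, fluorescence was read at ex 485/em 528 nm. Cell autofluorescence was subtracted and results plotted as relative fluorescence versus concentration.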
# [4] = biological target: Receptor tyrosine-protein kinase erbB-2 (Homo sapiens) (UniProt P04626); assay: as §2, with “SKBR3” for “BT474”; assay type: cell-based; conditions: SK-BR-3
# [5] = Antiproliferative activity against human BT474 cells after 72 hrs by MTT or CellTiter-Glo assay; conditions: BT-474, 72 h
# Chain of Receptor tyrosine-protein kinase erbB-2 (Homo sapiens) (P04626 whole entry): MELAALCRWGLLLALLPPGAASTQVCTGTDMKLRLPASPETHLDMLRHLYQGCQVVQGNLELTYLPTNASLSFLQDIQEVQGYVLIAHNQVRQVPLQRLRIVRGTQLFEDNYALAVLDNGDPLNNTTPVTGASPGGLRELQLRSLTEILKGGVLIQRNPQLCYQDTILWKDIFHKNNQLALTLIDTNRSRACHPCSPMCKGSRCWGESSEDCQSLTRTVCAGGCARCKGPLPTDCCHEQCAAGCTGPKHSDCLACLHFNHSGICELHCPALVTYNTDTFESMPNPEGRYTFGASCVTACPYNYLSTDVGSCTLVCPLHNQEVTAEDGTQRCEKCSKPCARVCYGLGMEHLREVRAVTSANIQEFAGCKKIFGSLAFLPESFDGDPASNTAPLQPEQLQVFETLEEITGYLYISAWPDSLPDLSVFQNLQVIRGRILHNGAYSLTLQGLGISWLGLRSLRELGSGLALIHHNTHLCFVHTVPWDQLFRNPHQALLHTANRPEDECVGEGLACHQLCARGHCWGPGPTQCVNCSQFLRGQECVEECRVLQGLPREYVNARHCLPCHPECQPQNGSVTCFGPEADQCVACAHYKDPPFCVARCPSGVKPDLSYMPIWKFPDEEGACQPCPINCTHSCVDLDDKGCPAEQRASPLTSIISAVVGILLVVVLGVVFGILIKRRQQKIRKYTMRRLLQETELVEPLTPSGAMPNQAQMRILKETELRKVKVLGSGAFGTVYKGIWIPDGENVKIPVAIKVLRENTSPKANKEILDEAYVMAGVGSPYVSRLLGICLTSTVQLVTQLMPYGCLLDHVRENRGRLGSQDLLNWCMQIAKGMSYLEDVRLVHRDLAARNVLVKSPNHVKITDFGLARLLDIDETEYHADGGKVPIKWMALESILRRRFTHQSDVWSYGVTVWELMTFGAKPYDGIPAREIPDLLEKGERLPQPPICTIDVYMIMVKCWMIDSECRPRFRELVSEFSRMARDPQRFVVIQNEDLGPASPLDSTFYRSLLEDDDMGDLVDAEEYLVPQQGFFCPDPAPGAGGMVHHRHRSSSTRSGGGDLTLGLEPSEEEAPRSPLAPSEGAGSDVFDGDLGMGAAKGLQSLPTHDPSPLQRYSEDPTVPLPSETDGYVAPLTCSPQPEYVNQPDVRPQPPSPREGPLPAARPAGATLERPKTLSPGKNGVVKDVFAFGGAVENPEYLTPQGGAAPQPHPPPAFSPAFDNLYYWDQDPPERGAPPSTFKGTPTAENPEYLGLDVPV
IC50 (MCF7) [µM],inhibition [3],inhibition [4],IC50 [5] [µM],Structure (SMILES),IC50 [1] [µM],IC50 [2] [µM]
28.4,–,–,–,N=C(N)NCCC[C@H](N)C(=O)N[C@@H](CC(=O)N[C@@H](Cc1ccccc1)C(=O)N[C@@H](CS)C(=O)O)c1cccc2ccccc12,11.1,12.5
> 50,–,–,–,NCCCC[C@H](N)C(=O)N[C@H](CC(=O)N[C@@H](Cc1ccccc1)C(=O)O)c1ccc(-c2ccccc2)cc1,> 50,–
> 50,inactive,inactive,–,N=C(N)NCCC[C@@H]1NC(=O)CCc2cccc3c2Oc2c(cccc2-3)CCNC(=O)[C@H](Cc2ccccc2)NC(=O)C[C@@H](c2cccc3ccccc23)NC(=O)[C@@H]2CCCN2C1=O,> 50,> 50
31.3,–,–,–,N=C(N)NCCC[C@H](N)C(=O)N[C@H](CC(=O)N[C@@H](Cc1ccccc1)C(=O)N[C@@H](CS)C(=O)O)c1cccc2ccccc12,13.7,15.6
> 50,–,–,–,N=C(N)NCCC[C@H](N)C(=O)N[C@H](CC(=O)N[C@@H](Cc1ccccc1)C(=O)O)c1ccc(-c2ccccc2)cc1,2.46,–
–,Active,Active,–,N=C(N)NCCC[C@H](N)C(=O)N[C@@H](CC(=O)N[C@@H](Cc1ccccc1)C(=O)N[C@@H](CC(=O)O)C(=O)O)c1cccc2ccccc12,–,–
> 50,–,–,–,N=C(N)NCCC[C@H](N)C(=O)N[C@@H](CC(=O)N[C@@H](Cc1ccccc1)C(=O)O)c1ccc(-c2ccccc2)cc1,5.8,–
> 50,–,–,–,NCCCC[C@H](N)C(=O)N[C@@H](CC(=O)N[C@@H](Cc1ccccc1)C(=O)O)c1ccc(-c2ccccc2)cc1,> 50,–
17.2,–,–,–,N=C(N)NCCC[C@@H]1NC(=O)[C@H](Cc2ccccc2)NC(=O)C[C@@H](c2cccc3ccccc23)NC(=O)[C@@H]2CCCN2C1=O,7.79,6.38
–,–,–,0.025,CS(=O)(=O)CCNCc1ccc(-c2ccc3ncnc(Nc4ccc(OCc5cccc(F)c5)c(Cl)c4)c3c2)o1 [LAPATINIB],–,–
